Data on one compound can be found in ChEMBL document CHEMBL3992522, “Antileishmanial Activity of Pyrazolopyridine Derivatives and Their Potential as an Adjunct Therapy with Miltefosine” (J Med Chem, 2017).

SMILES strings stand for the structures. The source made the active and inactive calls. The calls are words filed in the database; no cut-off is given here.

Data set [1] can be described thus: Stability in pH 6.5 simulated intestinal fluid at 5 ug/ml after 120 mins by HPLC method. In a few lines: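 Incubated in simulated gastric fluid (pH 1.2) or simulated intestinal fluid (pH 6.5); percentage remaining intact determined after 120 min.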
Data set [2] concerns Leishmania donovani. As to the kind of experiment: Antileishmanial activity against Leishmania donovani MHOM/IN/80/DD8 amastigote forms harboring luciferase gene infected in mouse J774 cells at 25 uM after 72 hrs by Steady-Glo reagent based luminescence assay relative to control. The format is functional. The note with it: MHOM/IN/80/DD8, J774, 72 h, read-out: GI. In a few lines: (§1)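 Stationary-phase luciferase-expressing Dd8 promastigotes infected into J774 macrophages (4×10^4/mL seeded, 24 h, 37 °C, 5% CO2) at 1:8 macrophage:parasite for 24 h. Non-internalised parasites washed off. Compounds added at 50 and 25 µM in RPMI/10% FBS for 72 h. Lysis with Steady-Glo luciferin reagent plus PBS, luminescence read. Inhibition relative to untreated infected controls.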

Data set [3] relates to Mus musculus. As to the kind of experiment: Restoration of T cell proliferation in Balb/c mouse splenocytes infected with Leishmania donovani amastigote forms at 25 mg/kg, ip co-treated with 5 mg/kg, po miltefosine administered for 5 consecutive days measured on day 4 post last treatment followed by soluble Leishmania donovani promastigote antigen-stimulation for 72 hrs by MTT assay relative to control. It is filed as functional. In a few lines: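 Splenocytes from treated infected BALB/c mice (day 4 or 7 post-treatment) isolated by Ficoll gradient, plated at 10^5/well in triplicate in phenol red-free RPMI 1640, stimulated with 5 μg/mL SLA for 72 h at 37 °C, 5% CO2. Proliferation read by MTT (0.5 mg/mL), formazan dissolved in DMSO, OD 540 nm.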
In general terms: Tetrazolium dyes change colour on reduction, which living cells bring about.

Data set [4] concerns Mus musculus. As to the kind of experiment: Increase in iNOS mRNA expression level in Balb/c mouse splenocytes infected with Leishmania donovani amastigote forms at 25 mg/kg, ip for 5 consecutive days measured on day 4 post last treatment by RT-PCR assay relative to control. The format is functional. In a few lines:
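Infected BALB/c mice dosed for 5 consecutive days (test compound i.p. in 8% DMSO, miltefosine oral), n = 5 per group; splenocytes taken day 4 and day 7 post-treatment. Total RNA extracted and iNOS mRNA quantified by real-time PCR, normalized to mouse β-actin, expressed as fold change over uninfected controls.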

Data set [5] in a line: Cytotoxicity against mouse J774 cells assessed as reduction in cell viability after 72 hrs by MTT assay. The format is cell-based. In a few lines:
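Vero and J774 cells seeded at 1×10^5 per well for 24 h, then exposed 72 h to seven two-fold dilutions from 500 to 7.81 μM. MTT solution (5 mg/mL stock) added for 2 h at 37 °C, formazan dissolved in DMSO and read at 540 nm. CC50 derived by the Huber and Koella method.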

Data set [6] relates to Leishmania donovani. As to the kind of experiment: Antileishmanial activity against Leishmania donovani amastigote forms infected in Balb/c mouse assessed as inhibition of parasitic burden in spleen at 25 mg/kg, ip administered for 5 consecutive days measured on day 7 post last treatment by Giemsa staining based assay relative to control. Conditions: 168 h.
Data set [7] has as its system Leishmania donovani. The data set can be described thus: Antileishmanial activity against Leishmania donovani MHOM/IN/80/DD8 promastigote forms harboring luciferase gene at 50 uM after 72 hrs by Steady-Glo reagent based luminescence assay relative to control. It is filed as functional. The note with it: MHOM/IN/80/DD8, 72 h, read-out: GI. In a few lines:
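Exponential-phase Dd8-Luc promastigotes at 1×10^6/mL in M199 with 10% FBS, 24 °C, given 50 and 25 µM for 72 h. Vehicle 0.1% DMSO. Steady-Glo added 1:1, luminescence (RLU) read. IC50 from four-parameter Hill regression, derived only where inhibition exceeded 90%. Means of at least three independent experiments.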

The nature of data set [8]: Elimination rate constant in Swiss mouse at 50 mg/kg, po by LC-MS/MS analysis. The format is ADME, organism-based. Conditions: in vivo.
For data set [9], the system named is Mus musculus. The data set can be described thus: Decrease in IL-10 level in Balb/c mouse splenocytes infected with Leishmania donovani amastigote forms at 25 mg/kg, ip co-treated with 5 mg/kg, po miltefosine administered for 5 consecutive days measured on day 7 post last treatment by sandwich ELISA relative to control. It is filed as functional. In a few lines:
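Splenocytes (2×10^6) from treated infected BALB/c mice taken on day 4 or 7 post-treatment. Cultured in phenol-red-free RPMI 1640 with 5 μg/mL soluble L. donovani antigen for 72 h at 37 °C, 5% CO2. Supernatant cytokines measured by sandwich ELISA against a standard curve. Mean ± SD, n = 5 mice per group, three independent experiments.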
In general terms: In an ELISA, binding on a coated surface is turned into a signal by an enzyme label.

Data set [10] relates to Mus musculus. As to the kind of experiment: Increase in iNOS-mediated NO generation in Balb/c mouse splenocytes infected with Leishmania donovani amastigote forms at 50 mg/kg, ip for 5 consecutive days measured on day 4 and 7 post last treatment followed by soluble Leishmania donovani promastigote antigen-stimulation for 72 hrs by Griess assay relative to control. It is filed as functional. In a few lines:
(§2)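 Splenocytes from treated infected BALB/c mice (5-day regimen, i.p. test compound, oral miltefosine; n = 5) isolated day 4 and day 7 post-treatment. Cultured in phenol red-free RPMI 1640 with 5 μg/mL SLA for 72 h at 37 °C, 5% CO2. Supernatant nitrite measured by Griess assay at 540 nm against a sodium nitrite standard curve.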

For data set [11], the system named is Leishmania donovani. The data set can be described thus: Antileishmanial activity against Leishmania donovani amastigote forms infected in Balb/c mouse assessed as inhibition of parasitic burden in liver at 50 mg/kg, ip administered for 5 consecutive days measured 1 week post last treatment by Giemsa staining based assay relative to control. Conditions: 168 h. The format is functional.

Data set [12] concerns Leishmania donovani. The data set can be described thus: Induction of apoptosis in Leishmania donovani MHOM/IN/80/DD8 promastigote forms assessed as cell rounding at 50 uM after 48 hrs by propidium iodide staining based fluorescent microscopic method. It is filed as functional.
The subject of data set [13] is Mus musculus. The data set can be described thus: Increase in iNOS-mediated NO generation in Balb/c mouse splenocytes infected with Leishmania donovani amastigote forms at 25 mg/kg, ip cotreated with 5 mg/kg, po miltefosine for 5 consecutive days measured on day 4 post last treatment followed by soluble Leishmania donovani promastigote antigen-stimulation for 72 hrs by Griess assay relative to control. The format is functional. In a few lines:
as §2
In general terms: The Griess reaction detects nitrite, a stable product of nitric oxide.

The test system of data set [14] is Leishmania donovani. As to the kind of experiment: Antileishmanial activity against Leishmania donovani MHOM/IN/80/DD8 amastigote forms harboring luciferase gene infected in mouse J774 cells at 50 uM after 72 hrs by Steady-Glo reagent based luminescence assay relative to control. The format is functional. Conditions: MHOM/IN/80/DD8, J774, 72 h, read-out: GI. In a few lines: as §1

Data set [15] has as its system Mus musculus. As to the kind of experiment: Toxicity in Balb/c mouse infected with Leishmania donovani amastigote forms assessed as changes in body weight at 12.5 to 200 mg/kg, ip co-treated with 5 to 25 mg/kg, po miltefosine for 5 consecutive days. It is filed as organism-based. The note with it: in vivo.
In data set [16] the test system is Leishmania donovani. As to the kind of experiment: Antileishmanial activity against Leishmania donovani MHOM/IN/80/DD8 amastigote forms harboring luciferase gene infected in mouse J774 cells at 6.25 to 12.5 uM up to 4 days by Steady-Glo reagent based luminescence assay. It is filed as functional, cell-based. In a few lines: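 Infected J774 macrophages held at 37 °C with two-fold dilutions from 200 to 6.25 µM. Intracellular amastigote growth followed by luciferase activity in lysed macrophages, expressed as RLU, over time. Three independent experiments.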

A short description of data set [17]: Cytotoxicity against African green monkey Vero cells assessed as cell viability up to 200 uM after 72 hrs by MTT assay relative to control. It is filed as cell-based. Conditions: chlorocebus sabaeus, read-out: Activity.
Data set [18] has as its system Mus musculus. The data set can be described thus: Increase in iNOS-mediated NO generation in Balb/c mouse splenocytes infected with Leishmania donovani amastigote forms at 25 mg/kg, ip for 5 consecutive days measured on day 4 and 7 post last treatment followed by soluble Leishmania donovani promastigote antigen-stimulation for 72 hrs by Griess assay relative to control. The format is functional. In a few lines: as §2

In general, CC50 refers to the concentration giving 50% cytotoxicity. As usually defined, the inhibition in vivo is the drop in the measured response relative to a control, in per cent. In [1], `COc1ccc(C2C3=C(CCC3=O)Nc3c2c(-c2c[nH]c4ccccc24)nn3-c2ccc(Cl)c(Cl)c2)cc1OC` (stereo not drawn) registered a Stability of 99%. The inhibition of growth at 25 µM in data set [2] turned out to be 96.8%. Moreover, the “fold change (FC)” value in [3] was 9.9; in data set [4] it was 4.9; in data set [10], 4.7; in data set [13], 5.6; in [18], 4.1. Moreover, the CC50 at 72 h in data set [5] came to 409 µM. In data set [6], the inhibition in vivo at 25 mg/kg was more than 59%. For the same compound, the inhibition of growth at 50 µM in data set [7] came to 93.3%; in data set [14] it was 97.3%. This compound also had a k el in data set [8] of 3.89e-05 s⁻¹. Moreover, the “inhibition (INH)” value in [9] worked out at 94%. Moreover, the inhibition in vivo at 50 mg/kg in [11] was more than 93%. The result in [12] and in data set [16] was Active. In data set [15], the Activity entry is “Non-Toxic”. Besides, the viability at 72 h in data set [17] was more than 95%.
